{"data": "Published values pooled from the literature", "target": "NT-3 growth factor receptor (NTRK3, Homo sapiens, UniProt Q16288)", "note": "Protocols differ between the studies behind these lines."}
{"SMILES": "Cc1cnc(NC2CCOCC2)nc1-n1cnc(C(=O)NC(CN)c2cc(F)cc(Cl)c2)c1 (stereo not shown)", "effect on": "enzyme activity", "action": "inhibitor", "technique": "radiometric", "concentration": "1 µM", "quantity": "remaining activity", "result": "93%"}
{"SMILES": "CN(C(=O)c1ccccc1)c1cc(N(C)c2ccc3c(c2)CCc2ccc(C(=O)NCCN4CCOCC4)cc2C3=O)ccc1F", "effect on": "cell-free assay", "technique": "competition with immobilised ligand", "concentration": "1 µM", "quantity": "remaining binding", "result": "90%"}
{"SMILES": "O=C(Nc1ccc2[nH]ncc2c1)c1cccc(NC(=S)Nc2ccc(F)cc2F)c1", "effect on": "enzyme activity", "action": "inhibitor", "technique": "FRET", "concentration": "1 µM", "quantity": "inhibition", "result": "12.5%"}
{"SMILES": "CN(C)C(=O)Cn1cc(-c2nc([C@@](C)(c3ccc(-c4cnc(N)nc4)cc3)C3CC3)no2)cn1", "effect on": "cell-free assay", "technique": "competition with immobilised ligand", "concentration": "1 µM", "quantity": "remaining binding", "result": "92%"}
{"SMILES": "N#CCCc1ccc2c(c1)-c1[nH]c3ccc([N+](=O)[O-])cc3c1CC(=O)N2", "effect on": "cell-free assay", "concentration": "0.5 µM", "quantity": "remaining signal", "result": "61.2%"}
{"SMILES": "O=C(Nc1cccc(C(=O)Nc2ccc3[nH]ncc3c2)c1)Nc1cccc(C(F)(F)F)c1", "effect on": "enzyme activity", "action": "inhibitor", "technique": "FRET", "concentration": "1 µM", "quantity": "inhibition", "result": "26.6%"}
{"SMILES": "COc1cc2ncnc(Nc3ccc(F)c(Cl)c3)c2cc1OCCCN1CCOCC1", "effect on": "cell-free assay", "concentration": "0.5 µM", "quantity": "remaining signal", "result": "103%"}
{"SMILES": "O=C(NC[C@@H]1[C@H]2CN(C(=O)OCc3cc(C(F)(F)F)cc(C(F)(F)F)c3)C[C@@H]12)c1ccc2[nH]nnc2c1", "effect on": "cell-free assay", "technique": "competition with immobilised ligand", "concentration": "1 µM", "quantity": "remaining binding", "result": "91%"}
{"SMILES": "CC(C)(C)c1nc(-c2cccc(NS(=O)(=O)c3c(F)cccc3F)c2F)c(-c2ccnc(N)n2)s1", "effect on": "enzyme activity", "action": "inhibitor", "technique": "radiometric", "concentration": "1 µM", "quantity": "remaining activity", "result": "93%"}
{"SMILES": "O=C(Nc1ccc(C(F)(F)F)cc1)Nc1cccc(C(=O)Nc2ccc3[nH]nc(-c4ccccc4)c3c2)c1", "effect on": "enzyme activity", "action": "inhibitor", "technique": "FRET", "concentration": "1 µM", "quantity": "inhibition", "result": "12.9%"}
{"SMILES": "COc1cc(Cl)c(C(=O)N[C@@H](CN[C@H]2CC[C@@H](N)CC2)Cc2ccc(C#N)cc2)cc1-c1ccc(CN[C@H](C)c2ccc(C)cc2)o1", "effect on": "enzyme activity", "action": "inhibitor", "concentration": "1 µM", "quantity": "remaining activity", "result": "96%"}
{"SMILES": "O=C(Nc1cnn2ccc(N3CCC[C@@H]3c3cc(F)ccc3F)nc12)N1CC[C@H](O)C1", "effect on": "enzyme activity", "action": "inhibitor", "technique": "FRET", "concentration": "1 µM", "quantity": "inhibition", "result": "100%"}
{"SMILES": "COc1cc2c(Nc3ccc(Br)cc3F)ncnc2cc1OCC1CCN(C)CC1", "effect on": "cell-free assay", "concentration": "0.5 µM", "quantity": "remaining signal", "result": "72.2%"}
{"SMILES": "CS(=O)(=O)NCC[C@H](NC(=O)c1cncc2c1cnn2-c1ccc(F)cc1)c1ccnc(S(C)(=O)=O)c1", "effect on": "cell-free assay", "technique": "competition with immobilised ligand", "concentration": "1 µM", "quantity": "remaining binding", "result": "100%"}
{"SMILES": "O=C(Nc1cccc(F)c1)Nc1cccc(C(=O)Nc2ccc3[nH]ncc3c2)c1", "effect on": "enzyme activity", "action": "inhibitor", "technique": "FRET", "concentration": "1 µM", "quantity": "inhibition", "result": "17%"}
{"SMILES": "O=C1NC(=O)c2cc(Nc3ccc(F)cc3)c(Nc3ccc(F)cc3)cc21", "effect on": "cell-free assay", "concentration": "0.5 µM", "quantity": "remaining signal", "result": "95.6%"}
{"SMILES": "CCCCN(CCCC)C(=O)CN1C[C@H](c2cc(OC)c3c(c2)OCO3)[C@@H](C(=O)O)[C@@H]1CC(C)(C)CCC", "effect on": "cell-free assay", "technique": "competition with immobilised ligand", "concentration": "1 µM", "quantity": "remaining binding", "result": "50.5%"}
{"SMILES": "O=C(Nc1cccc(C(=O)Nc2ccc3[nH]ncc3c2)c1)Nc1ccccc1Cl", "effect on": "enzyme activity", "action": "inhibitor", "technique": "FRET", "concentration": "1 µM", "quantity": "inhibition", "result": "27.4%"}
{"SMILES": "NS(=O)(=O)c1cc(NC(=O)Cc2ccccc2)ccc1Oc1cccc(Cl)c1", "effect on": "cell-free assay", "technique": "competition with immobilised ligand", "concentration": "1 µM", "quantity": "remaining binding", "result": "87%"}
{"SMILES": "Cc1cc(NC(=O)c2cccc3cc(-c4cccc5[nH]nc(N)c45)ccc23)ccc1F", "effect on": "enzyme activity", "action": "inhibitor", "concentration": "0.1 µM", "quantity": "activity vs control", "result": "90%"}
{"SMILES": "Cc1ccc(C(=O)Nc2ccc(CN3CCN(C)CC3)c(C(F)(F)F)c2)cc1C#Cc1cnc2cccnn12", "effect on": "cell-free assay", "concentration": "23.5 nM", "quantity": "remaining signal", "result": "26%"}
{"SMILES": "Cc1sc(C(=O)NC2COC2)cc1-n1cc(NC(=O)Nc2c(F)cccc2Cl)cn1", "effect on": "enzyme activity", "action": "inhibitor", "concentration": "10 µM", "quantity": "remaining activity", "result": "86%"}
{"SMILES": "O=C(Nc1cccc(C(=O)Nc2ccc3[nH]ncc3c2)c1)Nc1ccccc1C(F)(F)F", "effect on": "enzyme activity", "action": "inhibitor", "technique": "FRET", "concentration": "1 µM", "quantity": "inhibition", "result": "23.7%"}
{"SMILES": "CN(C)c1ncnc(-c2ccc3nc(Nc4cc(CN5CCN(C(=O)CC(F)(F)F)CC5)ccn4)[nH]c3c2)c1Cl", "effect on": "cell-free assay", "technique": "competition with immobilised ligand", "concentration": "1 µM", "quantity": "remaining binding", "result": "61%"}
{"SMILES": "O=C(Nc1cnn(-c2csc(C(=O)NC3COC3)c2)c1)Nc1ccccc1Cl", "effect on": "enzyme activity", "action": "inhibitor", "concentration": "5 µM", "quantity": "remaining activity", "result": "64.3%"}
